STAT3 inh: reduces IL-6 driven STAT3 reporter signal. U3A cells, IL-6 STAT3-luciferase reporter, luminescence; host cell line lacks STAT1. inhibition, % at 5.5 µM. hit rate 0.89% among 190,000. AID 862;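 active means inhibition above the mean inhibition across all screened compounds plus 3 SD, cut at about 44% in these data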
HSP90 refold inh: HSP90 refolding inhibition in rabbit reticulocyte lysate | luciferase refolding luminescence, 3 h | AID 1789 | hit rate 0.91% among 290,000 | inhibition, % at 5.6 µM;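 active means inhibition above the screen-wide mean plus 3 SD, computed separately per campaign, cut at about 16% in these data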;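 further: inhibitors lower the luminescence because luciferase stays unfolded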
FLuc stim CS: affects firefly luciferase, flagging false hits in luciferase stimulation screens; activation factor at 10 µM; 200,000 tested, under 10 active; ATPlite luciferase biochemical, luminescence, 10 min; 0 = ATP-free wells, 1 = DMSO control; AID 1027;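 active means luciferase activation factor, scaled between plate controls, of at least 2 with compound at 10 µM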
Target sequence (P08659 whole entry, looked up): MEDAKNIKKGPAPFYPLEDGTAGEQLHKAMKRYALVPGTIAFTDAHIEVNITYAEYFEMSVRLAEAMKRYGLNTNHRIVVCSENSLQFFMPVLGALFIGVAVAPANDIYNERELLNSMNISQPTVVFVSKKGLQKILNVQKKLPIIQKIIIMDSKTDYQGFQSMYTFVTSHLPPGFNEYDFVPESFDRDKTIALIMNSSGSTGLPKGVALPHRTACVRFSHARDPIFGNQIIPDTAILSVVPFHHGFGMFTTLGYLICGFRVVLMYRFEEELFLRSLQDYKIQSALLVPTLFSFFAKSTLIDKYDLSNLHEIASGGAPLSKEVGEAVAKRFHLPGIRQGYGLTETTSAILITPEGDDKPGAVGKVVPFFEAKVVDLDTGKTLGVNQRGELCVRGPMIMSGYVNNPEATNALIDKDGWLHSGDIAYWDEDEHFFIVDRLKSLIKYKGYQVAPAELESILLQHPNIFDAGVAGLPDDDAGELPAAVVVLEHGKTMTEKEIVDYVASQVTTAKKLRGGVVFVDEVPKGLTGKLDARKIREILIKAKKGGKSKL
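Assay system: Luciferase/luciferin reagent mix; Medium: PBS as buffer for the ATP substrate; Dosing: test compounds dosed from 2 mM stocks in 100% DMSO; Times: 10 min, room temperature; Signal: luminescence from luciferase reaction; Read-out: luciferase activation; Controls: No-ATP low control, compound-free enzyme-plus-ATP high control.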
C8 TRAIL sens: sensitizes caspase-8 expressing cells to TRAIL | inhibition (viability loss, TRAIL sensitization), % at 10 µM | NB7+C8 cells + TRAIL, ATPlite viability luminescence | hit rate 1% among 360,000;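 active means compounds causing at least 50% loss of cell viability in the single-dose screen, relative to plate controls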
PPC-1+TRAIL kill: compounds killing PPC-1 cancer cells with TRAIL present (potentiator screen, no TRAIL-free arm); cell killing (% activity), % at 4 µM or 5 µM; hit rate 0.41% among 220,000; AID 1443; PPC-1 cells + TRAIL, ATPLite viability luminescence;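 active means cell killing above 50% in the first pass at 4 µM, then a duplicate retest at 5 µM averaging 50% or more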
FLuc inh counter: inhibits firefly luciferase, flagging false hits in luciferase inhibition screens | P08659 | ATPLite firefly luciferase biochemical luminescence, 10 min | inhibition, % at 10 µM | hit rate 1.5% among 200,000;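 active means inhibition above about 50% when tested at 10 µM, limit read from the data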
PPC-1 tox: kills PPC-1 cells; shares compounds with PPC-1+TRAIL kill; hit rate 50% among 1,200; PPC-1 viability, ATPlite luminescence, overnight; cytotoxicity, % at 5 µM;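 active means reconfirmed compounds whose average cytotoxicity reaches 50% or more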
HSP90 confirm: confirmation of HSP90 inhibitors; shares compounds with HSP90 refold inh; AID 1846; rabbit reticulocyte lysate, luciferase refolding luminescence, 3 h; inhibition, % at 5.9 µM; hit rate 64% among 2,300; in the data active means inhibition above about 18%
FLuc counter: firefly luciferase inhibition, HSP90 counter-screen. shares compounds with HSP90 refold inh. purified native firefly luciferase, luminescence. inhibition, % at 5.9 µM. hit rate 48% among 2,300;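 active means inhibition above the mean inhibition of all tested sample wells plus 3 SD, cut at about 10% in these data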
Numbers stand for hits; 0 = inactive; - = not tested or not shown. In the library only some 2.2% were active in any assay of this set; here they are far more common.

SMILES	STAT3 inh	HSP90 refold inh	FLuc stim CS	C8 TRAIL sens	PPC-1+TRAIL kill	FLuc inh counter	PPC-1 tox	HSP90 confirm	FLuc counter
Cc1csc(NC(=O)c2ccc(N3CCCC3=O)cc2)n1	89.3	42.2	0	70.6	56.0	89.2	53.4	77.0	68.3
Clc1cccc(-c2nc(-c3ccccn3)no2)c1	80.6	57.4	0	77.3	70.1	93.0	66.3	81.9	75.7
O=C(N/N=C/c1cccc([N+](=O)[O-])c1)C(=O)N1CCCCCC1	-	0	-	0	-	-	-	-	-
Cc1sc2nc(C(C)(C)C)oc(=O)c2c1C	0	0	0	0	0	0	0	-	-
COC(=O)C1=C(CS(=O)(=O)c2ccccc2)NC(=O)NC1c1ccccc1 (stereo unspecified)	-	0	-	0	-	-	-	-	-
Cc1cccc2sc(NNC(=O)c3ccc(S(=O)(=O)N4CCc5ccccc5C4)cc3)nc12	0	0	0	0	0	0	-	-	-
CN(C)c1cccc(C(=O)N/N=C/c2ccccc2F)c1	88.8	35.7	0	78.6	61.5	95.1	58.7	73.2	59.8
CCn1c(C)c(Br)c(=O)c(C(=O)OC)c1-c1ccc(Cl)cc1	-	0	-	0	-	-	-	-	-
Cc1ccc(-c2nc(-c3ccccn3)no2)cc1	106.7	93.6	0	91.9	92.8	97.1	92.4	97.7	93.9
COc1ccc(CCNC(=O)C2CCCN(S(=O)(=O)c3cccc4nonc34)C2)cc1OC (stereo unspecified)	0	0	0	0	0	0	0	-	-
CCOC(=O)c1c(-c2ccco2)csc1NC(=O)COC(=O)c1cnc(C)cn1	-	-	-	0	-	-	-	-	-
C[C@@H]1CN([C@@H](C)CO)C(=O)c2cc(-c3ccncc3)cnc2O[C@H]1CN(C)C(=O)c1cccc(F)c1	-	-	-	0	-	-	-	-	-
O=C(Nc1nc2ccccc2[nH]1)c1ccccc1F	100.7	84.2	0	89.7	77.2	95.8	79.3	94.6	88.0
COc1ccc(N2CCN(C(=O)COC(=O)c3cnccn3)CC2)cc1	-	-	-	0	-	-	-	-	-
Cc1ccc2oc(-c3cccc(N)c3)nc2c1	0	33.3	0	62.6	55.0	87.5	55.6	43.2	38.3
CC(C)c1ccc(/C=N/NC(=O)c2ccccn2)cc1	-	28.1	-	81.0	68.7	-	66.3	69.0	62.8
Cc1cc(C)c2c(N)c(C(=O)Nc3ncc(C)s3)sc2n1	107.6	70.2	0	94.0	96.0	97.5	95.9	91.6	87.5
Cc1nc2sc(-c3ccccc3)cc2c(=O)n1N	-	19.3	-	60.3	0	-	0	77.2	65.8
c1ccc(-c2nc(-c3ccccn3)no2)cc1	98.3	45.9	0	75.3	71.8	90.2	66.0	79.5	70.3
Cc1ccc(CNC(=O)C2(C)Oc3ccccc3NC2=O)cc1 (stereo unspecified)	0	0	0	0	0	0	0	-	-
C[C@H](NC(=O)C1CCN(S(=O)(=O)c2ccccc2)CC1)C(=O)NC1CC1	-	-	-	0	-	-	-	-	-
O=C(CNCc1cccs1)Nc1ccc(OC(F)(F)F)cc1	-	0	-	0	-	-	-	-	-
COc1cccc(-c2csc(NC3OC(=O)c4c3ccc(OC)c4OC)n2)c1 (stereo unspecified)	-	0	-	0	0	-	-	-	-
Cc1cc(C(=O)Cn2nnc3ccccc3c2=O)c(C)n1-c1ccccc1F	0	61.6	0	81.1	69.1	85.3	69.6	70.1	54.3
O=C(CSc1nnc(-c2csc3c2CCCC3)o1)Nc1ccccc1	0	0	0	77	58	0	56	-	-
SMILES	STAT3 inh	HSP90 refold inh	FLuc stim CS	C8 TRAIL sens	PPC-1+TRAIL kill	FLuc inh counter	PPC-1 tox	HSP90 confirm	FLuc counter
Cc1cccc[n+]1CCCCCCCCCC[n+]1ccccc1C	0	0	0	0	-	0	-	-	-
CC1C=CCC2C(=O)N(c3cccc(C(=O)NCc4ccccc4)c3)C(=O)C12 (stereo unspecified)	-	0	-	0	-	-	-	-	-
Cc1ccc2c(c1)sc(=NC(=O)c1cccs1)n2C	88.1	27.6	0	91.4	88.3	94.6	84.9	83.9	79.7
CN(C)c1ccc(/C=C2\SC(=O)N(CCc3nnc(N)s3)C2=O)cc1	-	36.8	-	80.9	64.7	-	68.0	84.8	82.4
COc1ccccc1OCc1nnc(SCC(=O)Nc2ccc(N3CCOCC3)cc2)n1C	-	0	-	0	-	-	-	-	-
COc1cc(-c2[nH]nc3c2C(c2ccoc2)C(C#N)=C(N)O3)cc(OC)c1OC (stereo unspecified)	0	0	0	0	0	0	0	-	-
COc1ncccc1-c1nnn(-c2ccc(Cl)c(Cl)c2)n1	-	0	0	0	0	0	-	-	-
c1ccc(-n2ncc3c(N4CCCCC4)ncnc32)cc1	96.3	56.1	0	86.0	80.0	89.3	78.7	79.7	73.7
CC1(C(=O)Nc2cccc(C(F)(F)F)c2)Cc2c(-c3ccc4c(c3)OCO4)ccnc2O1 (stereo unspecified)	-	-	-	0	-	-	-	-	-
Cc1ccc(-n2[nH]c(=O)c(-c3ccccn3)c2C)cc1	87.8	69.6	0	60.7	0	79.1	50.9	81.3	75.7
Cc1cc(C(=O)COC(=O)c2cccnc2Cl)c(C)n1CC1CCCO1 (stereo unspecified)	87.7	77.8	0	0	79.2	96.2	77.1	86.0	82.5
CCCCCCN=C(C)c1ccccc1O	-	0	-	0	0	-	-	-	-
Cc1cc(C(=O)COC(=O)c2ccccc2Br)c(C)n1CC1CCCO1 (stereo unspecified)	-	85.3	-	76.7	79.7	-	76.5	84.0	83.6
CC1CCc2c(sc(/N=C/c3ccco3)c2C(N)=O)C1 (stereo unspecified)	-	0	-	62.7	0	-	0	-	-
CNC(=O)NC(=O)C(c1ccccc1)N(C)CC1COc2ccccc2O1 (stereo unspecified)	-	0	-	0	-	-	-	-	-
CC(=O)N=c1sc2nc3ccccc3nc2n1N(C(C)=O)C(C)=O	0	0	0	0	0	0	0	-	-
CCOC(=O)c1cn[nH]c1NC(=S)Nc1ccc(OC)cc1	-	64.7	-	67.1	60.1	-	59.4	65.4	61.6
CC(=O)N1C(C(=O)O)CSC1c1ccc(C)cc1 (stereo unspecified)	-	-	0	0	0	0	-	-	-
CC(OC(=O)c1ccc2ncsc2c1)C(=O)N(C)C1CCCCC1 (stereo unspecified)	-	-	-	0	-	-	-	-	-
c1ccc2nc(-c3ccc(N4CCOCC4)cc3)ccc2c1	99.2	26.5	0	72.9	73.0	88.3	77.1	79.5	71.2
CC1CC(C)CN(CCCNC(=O)c2ccc3c(c2)N(Cc2ccccc2)C(=O)c2ccccc2S3=O)C1 (stereo unspecified)	-	0	-	0	-	-	-	-	-
Cc1ccc(NCc2ccccc2O)cc1	0	0	0	0	0	0	0	-	-
COC(=O)c1ccc2nc(NC(=O)C(C)(C)C)sc2c1	99.7	66.8	0	90.2	85.3	95.2	86.2	77.8	73.5

High-throughput results: PubChem BioAssay, several laboratories
